Laboratory results as given in ChEMBL document CHEMBL4513216, “Probing the Open Global Health Chemical Diversity Library for Multistage-Active Starting Points for Next-Generation Antimalarials” (ACS Infect Dis, 2020).

Test: Toxicity liver stage against HepG2, at 10uM
Format: cell-based
Set-up: test concentration 10 uM, cell line HepG2-A16-CD81EGFP
Conditions: human, HepG2-A16-CD81EGFP cells; read-out: INHIBITION
Summary of the method: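 Uninfected HepG2-A16-CD81EGFP cells, 3 × 10^3 per well, 1536-well, plated on prespotted compound at 10 μM final, parasite-free screening media added to match infected plates; puromycin 10 μM positive, DMSO 0.5% negative; run in parallel with 48 h PbLuc assay at 37 °C, 5% CO2; viability by CellTiter-Glo luminescence, normalized to controls.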

Row | SMILES | cytotoxicity at 10 µM [%]
1 | O=C1CCC(C(=O)Nc2cnn(-c3ccccc3Cl)c2)N1 (stereo not given) | -7.41
2 | CNC(=O)[C@H]1C[C@@H]2CCN(Cc3ccncc3)C[C@H]2O1 | 10.3
3 | CSCCCN1C[C@H](NC(=O)c2cc(C3CC3)on2)[C@@H](C2CC2)C1 | 2.72
4 | Cn1c(=O)n(C)c2cc(C3SCC(=O)Nc4ccsc43)ccc21 (stereo not given) | 4.49
5 | CCc1nc(NC(=O)Cc2csc(-c3nnc[nH]3)n2)sc1C | -45.1
6 | c1cncc(COCc2cncc3c2CCN(Cc2ccoc2)C3)c1 | -109
7 | Cc1cc(N2CCC3(CCCN(CCO)C3=O)C2)nc2ccccc12 (stereo not given) | 3.69
8 | COc1cccc(N2CCN(C(=O)[C@H](O)C3CCCCC3)CC2=O)c1 | -14.1
9 | COc1nc(C)c(C(=O)N2CCc3[nH]nc(Cc4ccccc4)c3C2)s1 | -2.53
10 | COc1ncc(CN2CCCC(c3[nH]ncc3S(C)(=O)=O)C2)cn1 (stereo not given) | 7.24
11 | CC(Nc1ncnc2c1NC(=O)CN2)c1ccc2c(c1)OCO2 (stereo not given) | 8.19
12 | CN(C)C(=O)N1CC2(CCN(S(C)(=O)=O)CC2)c2ccccc21 | -121
13 | Cc1cc(C)c(CNC(=O)N2CCCC2c2ccc(F)cc2)c(=O)[nH]1 (stereo not given) | 1.38
14 | CCOC(=O)c1sc2ccsc2c1CNC(=O)C(C)OC (stereo not given) | -4.07
15 | CCOCCCC(=O)NCC(c1ccccc1)N1CCc2sccc2C1 (stereo not given) | 2.69
16 | CN(C)C(CNC(=O)NCCOc1ccccc1)c1ccco1 (stereo not given) | -6.2
17 | c1ccc(CCN2CCCC2c2cncc(Nc3nncs3)n2)cc1 (stereo not given) | 5.62
18 | CC(C)OC[C@H]1CCC[C@]12CN(C(=O)C1CCOCC1)CCO2 | -99.1
19 | CC(C)(C)NS(=O)(=O)c1ccccc1CNCc1ccccc1 | 5.74
20 | CCOc1cc(C(=O)N2CCCC(c3noc(C)n3)C2)ccc1OC (stereo not given) | -3.33
21 | Cc1ccc(CC(=O)N2CCN(CC(O)c3ccccc3)CC2)cn1 (stereo not given) | -10.9
22 | Cc1cnn(CCNCc2nc(-c3ccccn3)no2)c1 | -8

Row | SMILES | cytotoxicity at 10 µM [%]
23 | Cc1cc(CN(C)Cc2csc(-c3cccs3)n2)n[nH]1 | -4.14
24 | O=C(O)c1ccc(S(=O)(=O)Nc2cccc(CC(F)(F)F)c2)c(F)c1 | -6.19
25 | O=C(c1ccc(F)cc1)N1C[C@@H]2CN(c3ncccn3)C[C@@H]2C1 | 7.98
26 | Cc1cc(C(F)(F)F)nn1CCNC(=O)C(C)n1ccnc1C(C)C (stereo not given) | -5.24
27 | Cn1ncnc1-c1ccnc(NCc2ccncc2)n1 | -3.89
28 | O=C(c1ccc(Cl)c(Cl)c1)N1CCCC(n2cncn2)C1 (stereo not given) | -5.16
29 | CN(Cc1cc(Br)cn1C)C(=O)c1cccnc1 | -5.95
30 | O=C(Cc1cccs1)NCC(=O)Nc1cn[nH]c1 | 5.68
31 | Cc1n[nH]c2c1C(c1cnn(C)c1)SCC(=O)N2 (stereo not given) | 7.7
32 | COc1ccc(CNC(=O)N2CCOCC2C2CC2)c(C)c1 (stereo not given) | 4.54
33 | COCCO[C@@H]1CCN(C(=O)c2ccc(C)o2)[C@@H]1Cc1cccnc1 | -12.2
34 | Cc1ccc(N2CC[C@@H]3[C@@H]2CCN3C(=O)Cc2cccs2)nn1 | -99.8
35 | O=C(NCC1CCOCC1)[C@@H]1C[C@@H]2[C@@H](CCN2Cc2ccoc2)O1 | 5
36 | CC(C)c1nnc2n1CCN(Cc1ccc3c(c1)OCCO3)C2 | -0.234
37 | CN(C)CC(=O)N1CCC2(CCN(Cc3cccc(F)c3)CC2)C1 | 1.11
38 | OC(CN1CCN(Cc2nnc(C3CC3)o2)CC1)c1ccccc1 (stereo not given) | -6.82
39 | COc1cc2nc3n(c(=O)c2cc1OC)CCN(C(=O)C1CC1)CC3 | -13.6
40 | O=C(NCC1CC1)C1CSCN1S(=O)(=O)c1cc(F)cc(F)c1 (stereo not given) | 6.35
41 | CSc1ccccc1CC1CCCS(=O)(=O)C1 (stereo not given) | 2.26
42 | Cn1cccc1CNCC1CCCn2cc(C(C)(C)C)nc21 (stereo not given) | -19.8
43 | CC(C)C(=O)N1CCN(C(=O)c2cscn2)[C@H]2CS(=O)(=O)C[C@H]21 | -7.15
44 | O=C(c1cscn1)N1CCC2(CCN(Cc3nccs3)CC2)C1 | -69

Row | SMILES | cytotoxicity at 10 µM [%]
45 | Cc1cccc(N2CC3(CCN(S(=O)(=O)c4ccccc4)C3)CC2=O)c1 (stereo not given) | 11
46 | O=c1cc(N2CCCC2)cnn1Cc1noc(C2CCCO2)n1 (stereo not given) | -59.8
47 | Cc1nc(CN2CCOC3(CCCC3)C2)oc1C | 4.56
48 | CCCN1CCC(c2nc3ccc(C)cn3n2)CC1 | -118
49 | CCN1CC(C(=O)NC(C)(C)CC(C)(C)C)CC1=O (stereo not given) | -4.72
50 | COCCN1CCOCC2(C1)CN(C(=O)c1conc1C)CCO2 (stereo not given) | 7.1
51 | CS(=O)(=O)NC[C@]1(O)CCN(C(=O)Cc2cccs2)C[C@H]1O | -17.9
52 | Cc1cnc(N2CC[C@@H]3O[C@@H](COCC(=O)N(C)C)CC[C@@H]32)nc1 | 0.0508
53 | COc1ccc(CNCC(C)Oc2ccccn2)cc1Cl (stereo not given) | 7.36
54 | Clc1ccc(-c2c[nH]c([C@@H]3COCCN3)n2)cc1 | -10.1
55 | CN(C)S(=O)(=O)N1CCCC(c2cccc(Cc3ccc(F)cc3)n2)C1 (stereo not given) | 38.9
56 | Cc1nn(C)c2c(N3CCN(C(=O)C(C)C)CC3)ncnc12 | 6.78
57 | Cc1noc([C@H]2CC[C@@H]3[C@@H](CCN3c3ncccn3)O2)n1 | 3.06
58 | CS(=O)(=O)CCC(=O)Nc1nccn1Cc1ccccc1Cl | -5.98
59 | COC1C[C@@H]2CN(C(=O)c3cccc4c3OCCO4)C[C@@H]2C1 (stereo not given in full) | 7.77
60 | CC(O)CN1CCN(Cc2coc(-c3ccc(Cl)cc3)n2)CC1 (stereo not given) | -7.42
61 | CCS(=O)(=O)NCC(=O)N1CC2(CCCC2)c2c(F)cccc21 | 1.56
62 | CC1=N[C@@]2(CC[C@@H]3CN(Cc4cccc(Cl)c4)C[C@@H]32)C(=O)N1CC1CC1 | 0.758
63 | Cc1noc(Cl)c1CC(=O)N1CCCC(n2cccn2)C1 (stereo not given) | -6.14
64 | Cn1c(SCC2OCCc3ccccc32)n[nH]c1=O (stereo not given) | -5.76
65 | CN1CCN(Cc2cn3c(n2)CN(Cc2ccc(F)cc2)CC3)CC1 | -113
66 | NC(=O)C1CCCCN1C(=O)c1ccc(Br)s1 (stereo not given) | -6.38

Row | SMILES | cytotoxicity at 10 µM [%]
67 | Cc1cc(C)n(CCCNC(=O)NCc2c(C)cc(C)[nH]c2=O)n1 | -1.12
68 | Cc1noc(CN2Cc3ccccc3CC2c2nnc(C)o2)n1 (stereo not given) | -4.62
69 | CSCCC(NC(=O)c1ccc2ccccc2n1)C(=O)NC(C)C (stereo not given) | 9.3
70 | O=C(Cn1cc(-n2cccc2)cn1)NCC1CCC1 | 14.7
71 | CCN(CC)Cc1cc(=O)n2c(n1)CN(C(=O)c1ccc[nH]1)CCC2 | -112
72 | CCC1=NC(SCC(=O)c2ccc(C)cc2)c2cc(CC)sc2N1 (stereo not given) | 9.76
73 | O=C(c1ccc(CN2CC(n3cccn3)C2)cc1)N1CCCC1 | 9.56
74 | CCOc1cc(C)ccc1NS(=O)(=O)c1cc(C)c(C(=O)O)s1 | -6.44
75 | CCN(CC)CC(=O)N1CCN(c2nc(C)cc(OC)n2)CC1 | -10.4
76 | C/C=C(\C)CN1C[C@@H](NC(=O)c2ccc(F)c(F)c2)C[C@H]1C(=O)NCC | 14
77 | N#Cc1cccc(S(=O)(=O)NC(=O)COC2CCCC2)c1 | -4.79
78 | CC(C)NC(=O)N1CCOC2(CCNCC2)C1 | -2.69
79 | CN(C)CC(Nc1nc(N)nc2c1CCNCC2)c1ccccc1 (stereo not given) | -2.92
80 | CC(O)c1cn(Cc2ccc(Cl)cc2)nn1 (stereo not given) | 8.75
81 | CN(Cc1ncc[nH]1)c1nc(-c2ccccn2)nc2c1CCNCC2 | -0.796
82 | CC(=O)N(Cc1ncc(C)o1)C1CCN(CCOc2ccccc2)C1 (stereo not given) | 7.02
83 | COCC(=O)NC1(c2cccc(C(F)(F)F)c2)CCC1 | -50
84 | Cc1cnn(CCNCc2nnc(-c3ccc(F)cc3)o2)c1 | -43.9
85 | CC(C)NS(=O)(=O)c1cc(C(=O)O)cc(-n2cc3c(n2)CCC3)c1 | 3.19
86 | O=C([C@H]1C[C@H]2OCC[C@H]2N(CC2CCOCC2)C1)N1CCCCO1 | -73.9
87 | CC(=O)N1CCCC1CCc1ccc(Cl)nn1 (stereo not given) | 3.39
88 | Nc1cnc(-c2cccc3ccnn23)cn1 | -1.7

Row | SMILES | cytotoxicity at 10 µM [%]
89 | OCC1CCCN(c2ncnc3c2Cc2ccccc2OC3)C1 (stereo not given) | 1.44
90 | CN(CC1CCCC1)C(=O)c1cn(C)nc1-c1cccnc1 | -0.0402
91 | CN1C(=O)CC(c2ccccc2)C12CCN(CC1CCOCC1)CC2 (stereo not given) | 1.02
92 | CN(CCc1cccs1)C(=O)Nc1ccc2c(c1)C(=O)N(C)CC2 | -5.44
93 | N#CCCN(Cc1cccnc1)C(=O)c1ccc(-n2cnnn2)cc1 | 4.59
94 | Cc1cnc(N2CCc3c(CNc4ccnc(C)n4)cncc3C2)nc1 | -39.1
95 | Cc1nccn1CCC1CCN(c2ncccn2)CC1 | -3
96 | CC(=O)N1CC[C@H]2C(=O)N(c3ccsc3)CCO[C@H]2C1 | 4.47
97 | NC(=O)N1CCCN(C2CCc3ccc(F)cc32)CC1 (stereo not given) | 3.93
98 | Cc1ccc(CC(=O)N2CCOCC2c2c(C)n[nH]c2C)cc1 (stereo not given) | 5.12
99 | CN(C(=O)NCc1nccn1Cc1ccccc1)C1CC1 | -2.22
100 | c1ccc(CCN2CCCC2c2ccnc(Nc3cnccn3)n2)cc1 (stereo not given) | -3.65
101 | COCC1COCCC12CCN(Cc1cccs1)CC2 (stereo not given) | 6.13
102 | CC(C)n1cc(CN2CCCN(C(=O)C(C)n3cccn3)CC2)cn1 (stereo not given) | -17.9
103 | Cc1ccc(F)c(C(=O)Nc2cccc(CCN3CCCC3)c2)c1 | 0.0833
104 | O=C(CCNc1ncccn1)N1CCCC(n2ccnc2)C1 (stereo not given) | 0.289
105 | CC(=O)Nc1nc(C(=O)NCCOc2cccc(F)c2)cs1 | 7.9
106 | CCc1oc(C(=O)NCCc2nc(C(=O)O)cs2)cc1CN1CCCC1 | 19.3
107 | O=C(c1cc(Br)ccc1Cl)N1CCN(Cc2ccco2)CC1 | -49.4
108 | Cc1cc(N2CCCC(OC(=O)CCc3cnn(C)c3)C2)nc(C)n1 (stereo not given) | 0.127
109 | CCc1noc(CN(C)CCC(=O)Nc2ccc(Cl)cc2)n1 | 2.78
110 | CCC(C)NC(=O)Nc1ccc(CN2CCOC2=O)cc1 (stereo not given) | 10.5
